CHT inh – inhibits the human high affinity choline transporter. Q9GZV3. CHT-expressing cells, membrane potential dye, choline response; active compounds read low. B-score at 10 µM. 0.86% of 310,000 active. AID 488975;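 active = B-score over 3 SD under the library average, and starting fluorescence ratio not unusually high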;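 note: choline stimulus applied at its EC90 after an EC20 pre-addition; B-score computed on integrated fluorescence ratio after choline addition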
CHT PAM – allosteric activators of human choline transporter CHT | B-score at 10 µM | Q9GZV3 | 0.49% of 310,000 active | CHT-expressing cells, membrane potential dye, choline EC20; active compounds read high; LV-AA mutant CHT in HEK293 cells;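 active = initial fluorescence not abnormally high and integrated response B-score, plate-corrected, over 3 SD above library mean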
VLA-4 inh – inhibition in a human VLA-4 binding assay. P13612. VLA-4 expressing cells, ligand binding flow cytometry. inhibition, % (about 7 µM as worked out from the volumes in the protocol). 0.2% of 330,000 active. AID 2557; in the data active = inhibition above about 50%
Target sequence (P13612 whole entry, looked up): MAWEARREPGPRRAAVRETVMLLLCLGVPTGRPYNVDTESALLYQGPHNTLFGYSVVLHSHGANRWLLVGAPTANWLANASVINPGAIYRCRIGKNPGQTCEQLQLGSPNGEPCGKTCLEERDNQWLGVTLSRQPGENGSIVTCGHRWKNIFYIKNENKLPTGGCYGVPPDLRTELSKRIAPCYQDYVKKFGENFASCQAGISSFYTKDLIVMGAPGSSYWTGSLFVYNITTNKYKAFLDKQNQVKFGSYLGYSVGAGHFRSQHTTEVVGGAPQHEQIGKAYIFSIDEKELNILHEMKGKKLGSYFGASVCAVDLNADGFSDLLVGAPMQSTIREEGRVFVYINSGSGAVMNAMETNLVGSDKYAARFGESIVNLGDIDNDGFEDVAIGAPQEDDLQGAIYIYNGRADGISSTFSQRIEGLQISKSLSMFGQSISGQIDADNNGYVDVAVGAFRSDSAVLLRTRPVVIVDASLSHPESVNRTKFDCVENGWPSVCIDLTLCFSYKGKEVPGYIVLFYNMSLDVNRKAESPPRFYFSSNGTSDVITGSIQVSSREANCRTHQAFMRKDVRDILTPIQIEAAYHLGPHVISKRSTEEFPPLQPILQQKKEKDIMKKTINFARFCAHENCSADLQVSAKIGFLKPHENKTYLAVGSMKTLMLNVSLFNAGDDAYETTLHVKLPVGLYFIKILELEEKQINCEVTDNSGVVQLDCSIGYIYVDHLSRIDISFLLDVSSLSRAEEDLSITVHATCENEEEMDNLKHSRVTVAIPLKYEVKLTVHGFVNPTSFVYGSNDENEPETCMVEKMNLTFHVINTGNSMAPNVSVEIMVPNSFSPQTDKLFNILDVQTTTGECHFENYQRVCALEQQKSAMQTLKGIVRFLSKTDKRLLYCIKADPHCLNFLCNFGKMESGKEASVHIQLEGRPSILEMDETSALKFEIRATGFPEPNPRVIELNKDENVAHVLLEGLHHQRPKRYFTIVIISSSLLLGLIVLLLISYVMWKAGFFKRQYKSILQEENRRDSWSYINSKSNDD
T cell modulator – T cell immune modulation candidate; AID 2052; 2C CD8+ T cell-vesicle binding, flow cytometry; active compounds read low; 0.068% of 330,000 active; response (vesicle binding), % at 7 µM;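 active = response, share of CD8 T cells binding vesicles, and their 90th percentile fluorescence all below set limits, cut at about 80% in these data, passing the limit was not always enough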;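 note: values below 100% mean blocked vesicle binding to the CD8+ T cells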
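Incubation: binding step 1.5 h, 37 °C, antibody labelling 20 min, ice; system: murine 2C transgenic CD8+ T lymphocytes; technique: cytometric PE anti-B7-1 and Alexa647 anti-CD8 signals after 1% paraformaldehyde fixation; also added: QL9-charged Drosophila Ld/ICAM-1/B7-1 vesicles; control set: naked versus QL9-loaded vesicles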
CHT inh conf – confirmation of human choline transporter CHT inhibitors; CHT activity remaining % of control (active compounds read low), % at 10 µM; 70% of 2,400 active; CHT-expressing cells, choline membrane potential dye; LV-to-AA substituted CHT, HEK293 cells; shares compounds with CHT inh;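 active = choline transporter activity left, mean of duplicates at 10 µM, below buffer-only control mean minus 3 SD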;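 note: depolarization triggered by choline at its EC90 following an EC20 pre-addition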
HEK293 MPD ctr – counter-screen for CHT inhibitors: effect in parental HEK293 cells. shares compounds with CHT inh. membrane potential dye, choline response; active = decrease or increase beyond buffer ±3SD. membrane potential ratio readout (active if shifted either direction beyond buffer ±3SD; no single direction) at 10 µM. 4% of 2,400 active. AID 493222;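 note: parental cells lack the transporter so any hit is non-specific; ratio is peak minus trough fluorescence over baseline after EC90 choline challenge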
Numbers stand for hits; i = inactive; nt = no result shown. This is a sample that favours compounds with a hit; in the whole collection about 1.5% have one here.

SMILES | CHT inh | CHT PAM | VLA-4 inh | T cell modulator | CHT inh conf | HEK293 MPD ctr
S=C(N/N=C/c1ccco1)NC1CC2CCC1C2 (centres undefined) | i | i | i | i | nt | nt
O=S(=O)(NCc1csc(-c2cccs2)n1)c1cccc(C(F)(F)F)c1 | -5.5 | i | i | i | 54% | i
Cc1[nH]nc2c1C(CC(C)C)C(C#N)=C(N)O2 (centres undefined) | i | i | i | i | nt | nt
Cc1ccc(S(=O)(=O)N2CCCC2)cc1C(=O)Nc1ccc(-n2cnnn2)cc1 | nt | nt | i | i | nt | nt
CCOC(=O)c1c(NC(=O)COC(=O)c2nc(Cl)ccc2Cl)sc(C(=O)N(C)C)c1C | i | i | i | i | nt | nt
Oc1ccc(Br)cc1/C=N/NC(=S)NCCc1ccccc1 | i | i | i | i | nt | nt
Cc1csc(NC(=O)CSc2nnc(-c3ccoc3C)n2Cc2ccco2)n1 | -5.29 | i | i | i | i | i
CN1CCN(S(=O)(=O)c2ccc(NC(=O)c3ccc(F)cc3)cc2)CC1 | i | i | i | i | nt | nt
CC1Cc2ccccc2N1C(=O)CCS(=O)(=O)c1ccc2c(c1)NC(=O)CS2 (centres undefined) | -4.99 | i | i | i | i | i
CCOC(=O)C1CCN(c2nc(-c3ccccc3)nc3c2oc2ccccc23)CC1 | i | i | i | i | nt | nt
CCN(CC)S(=O)(=O)c1ccc(Cl)c(C(=O)Nc2nncs2)c1 | i | i | i | i | nt | nt
O=C(Nc1ccccc1NC(=O)c1ccccc1Cl)c1ccccc1Cl | i | i | i | i | nt | nt
Cn1c(SCc2ccccc2C#N)nc2ccccc2c1=O | i | i | i | i | nt | nt
Cc1cc(O)ccc1NS(=O)(=O)c1ccc2c3c(cccc13)C(=O)N2 | -6.5 | i | i | i | 57% | i
O=C(OCCc1cc2ccccc2c(=O)o1)c1cccc(Br)c1 | nt | nt | i | i | nt | nt
COc1cc(C=Nc2cccc(C)c2)c(O)c([N+](=O)[O-])c1 | -6.9 | i | i | i | 68% | i
CCCc1cc(C(=O)NNC(=S)NCC2CCCO2)cs1 (centres undefined) | i | i | i | i | nt | nt
O=Cc1ccc(OCCOc2ccc([N+](=O)[O-])cc2)cc1 | i | i | i | i | nt | nt
FC(F)(F)c1cc(-c2cccs2)nc2cc(-c3cccs3)nn12 | i | i | i | i | nt | nt
Clc1cccc(Cl)c1CSc1nnc([C@@H]2CCCN2)o1 | i | i | i | i | nt | nt
COc1ccc(C(C(=O)NC2CCCCC2)N(CC2CCCO2)C(=O)C2COc3ccccc3O2)cc1OC (centres undefined) | -5.9 | i | i | i | i | i
COc1ccc(OCC(O)Cn2c(=N)n(Cc3ccccc3)c3ccccc32)cc1 (centres undefined) | -5.25 | i | i | i | 31.1% | i
O=C(Cc1cccc2ccccc12)NCCc1ccccc1 | i | i | i | i | nt | nt
CS(=O)(=O)N1CCc2cc(S(=O)(=O)N3CCCCC3)ccc21 | -7.45 | i | i | i | i | i
C=CCN1C(=O)C2(OCCCO2)c2cc(Cl)ccc21 | i | i | i | i | nt | nt
SMILES | CHT inh | CHT PAM | VLA-4 inh | T cell modulator | CHT inh conf | HEK293 MPD ctr
CCN(CC)S(=O)(=O)c1cc(C(=O)Nc2nncs2)c(Cl)cc1Cl | -9.5 | i | i | i | 50% | i
Oc1c(Br)cc(Br)cc1C=NCc1ccc(F)cc1 | -7.07 | i | i | i | 56.7% | i
CCOC(=O)CC1(C)NC(=O)c2c(C)sc(C(=O)OCC)c2N1 (centres undefined) | i | i | i | i | nt | nt
CC(C)(C)NS(=O)(=O)c1cc(C(=O)Nc2sccc2C#N)ccc1Cl | -5.3 | i | i | i | i | i
Cc1ccc(OCC(=O)NNC(=S)NC(=O)C(C)(C)C)c(Br)c1 | -10.1 | i | i | i | 54.7% | i
CCC(NC(=O)OCc1ccccc1)C(=O)Oc1ccc2ccc(=O)oc2c1 (centres undefined) | i | i | i | i | nt | nt
O=C(OCC(=O)c1ccccc1Cl)C1=NN(c2ccccc2)C(=O)CC1 | nt | nt | i | i | nt | nt
O=C(CSc1cccc(C(F)(F)F)c1)NCc1ccccc1 | -5.8 | i | i | i | i | i
CCCOP(=O)(c1ccc(N(C)C)cc1)C(O)c1ccc(Br)cc1 (centres undefined) | -5.8 | i | i | i | 68% | i
COc1ccc(N(CCCN2C(=O)c3cccc4cccc(c34)C2=O)C(=O)c2ccncc2)cc1 | -5.8 | i | i | i | 69% | i
CCN(CC)CCCNC(=O)c1cc(-c2ccc(O)cc2)on1 | i | i | i | i | nt | nt
C/C(=N\NC(=O)c1ccc(Cl)cc1)c1ccc2[nH]ccc2c1 | i | i | i | i | nt | nt
O=C(CSc1ccncc1)Nc1ccc2ccccc2c1 | i | i | i | i | nt | nt
CN1CCN(CCOCCOc2ccc(Br)cc2Cl)CC1 | -6.7 | i | i | i | 56% | i
O=C(NC(Cc1ccccc1)C(=O)N1CCCCC1)c1ccccc1 (centres undefined) | i | i | i | i | nt | nt
CS(=O)(=O)Oc1ccc(/C=N/NC(=O)c2ccncc2)cc1 | i | i | i | i | nt | nt
CN1CCN(S(=O)(=O)c2ccc(NC(=O)c3ccc(Br)o3)cc2)CC1 | i | i | i | i | nt | nt
CN(CC(=O)Nc1ccc(N2CCOCC2)cc1)C(=O)C1CCCC1 | -8.3 | i | i | i | i | i
Clc1ccc2c(N3CCCC3)ccnc2c1 | -8 | i | i | i | 26% | i
COc1cccc(NS(=O)(=O)c2cc(C)ccc2OC)c1 | i | i | i | i | nt | nt
O=C(NCCN1CCOCC1)c1ccc2c(c1)N(Cc1cccc(F)c1)C(=O)c1ccccc1S2 | i | i | i | i | nt | nt
C/C(CC(=O)Nc1cccc(Br)c1)=N\NC(=O)c1ccc(O)cc1O | i | i | i | i | nt | nt
COc1ccc(NS(=O)(=O)c2cccc(C(=O)NCC(c3ccc(OC)cc3)N3CCOCC3)c2)cc1 (centres undefined) | i | i | i | i | nt | nt
COc1ccccc1NC(=O)/C(C#N)=C/c1ccc(OCCN2CCOCC2)c(OC)c1 | -5.98 | i | i | i | i | i
CC1CCCCC1NC(=S)Nc1ccc(SC(F)F)cc1 (centres undefined) | -5.5 | i | i | i | 66% | i
CC1CC(C)(C)N(C(=O)CN2C(=O)c3ccccc3C2=O)c2ccccc21 (centres undefined) | -16.1 | i | i | i | 62.4% | i
CNC(=S)N1CCN(CCNC2=CC(=O)CC(C)(C)C2)CC1 | i | i | i | i | nt | nt
Fc1ccc(CSc2nc3ncccc3[nH]2)cc1 | -6.04 | i | i | i | i | i
CN(Cc1cccnc1)C(=O)Cc1ccc(NS(=O)(=O)c2cccc(C(F)(F)F)c2)cc1 | i | i | i | i | nt | nt
CCOc1cc(Br)ccc1S(=O)(=O)NCc1ccccc1 | -6.26 | i | i | i | i | i
